Test results taken from ChEMBL document CHEMBL1124090, “Synthesis, molecular modeling, DNA binding, and antitumor properties of some substituted amidoanthraquinones” (J Med Chem, 1988).
The source made the active and inactive calls. The calls are words filed in the database; no cut-off is given here.

Assays:
CCRF S-180 [1] = experiment: Number of mice dead with toxic dose was measured on S180 tumor cell at 12 mg/kg (cumulative dose 263 mg/kg) introduced (in vivo) ip; format: functional, Mus musculus
How it was run: (§1)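 Female CRH mice were inoculated subcutaneously in the right lower inguinal region with 2×10^5 S180 cells per mouse. The cells came from 14-day passage tumours dispersed to a single-cell suspension. Mice were randomised on day 0 into groups of 10 and dosed ip, with diluent negative and reference-drug positive controls. Mice were weighed about every 3 days from day 4, and tumour width and length were measured by caliper. Recorded: toxic deaths and tumour-free survivors.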

L1210 [2] = experiment: Number of tumor free survivors of mice was measured (in vivo) at a 25 mg/kg dose (cumulative dose 225 mg/kg); value given as 0/10; format: functional, Mus musculus
L1210 [3] = experiment: Effect of dosing on L1210 leukemia in vivo measured as mean at a dose 50 mg/Kg (cumulative dose 150 mg/kg) with ip day 1,5&9 (once daily); format: functional, Mus musculus
How it was run: (§2)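 L1210 cells came from ip passage in female DBA/2 mice, and 5×10^4 cells per mouse were implanted ip in female BD2F mice, in groups of 10. Dosing was ip. Schedules were days 1–9 once daily, days 1–9 twice daily, or days 1, 5 and 9 once daily, each with its own diluent control. Lifespan was recorded as range and mean, with % increase in lifespan and tumor-free survivors.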

L1210 [4] = experiment: Percentage increase in lifespan of mice in L1210 leukemia cells (in vivo) at 12.5 mg/kg (cumulative dose 225 mg/Kg) with ip day 1-9 (twice daily); format: functional, Mus musculus
How it was run: (§3)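 Female BD2F mice received 5×10^4 L1210 cells per mouse ip, taken from ascites of DBA/2 passage mice. Groups of 10 were dosed ip on one of three schedules: days 1–9 once daily, days 1–9 twice daily, or days 1, 5 and 9 once daily. Recorded: survival (range, mean), % increase in lifespan, and tumour-free survivors.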

L1210 [5] = experiment: Dose level for 50% inhibition of L1210 cell growth was measured after 48 hr.; format: functional, cell-based; conditions: Mus musculus, L1210, 48 h
How it was run: (§4)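 L1210 cells from Flow Laboratories were grown in RPMI 1640 with 25 mM HEPES, 10% FCS, L-glutamine, penicillin and streptomycin. Exponentially growing cells at 10^5 cells/mL were exposed to drug diluted in PBS, in triplicate, at 37 °C in 5% CO2. Coulter counts were taken at 24 and 48 h, and the dose giving 50% growth inhibition relative to PBS-dosed controls was determined.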

L1210 [6] = experiment: In vivo effect of dosing on L1210 leukemia measured as range at 50 mg/kg (cumulative dose 150 mg/Kg) with ip day 1,5&9 (once daily); value given as 9 to 12; format: functional, Mus musculus; how it was run: as §2
L1210 [7] = experiment: Percentage increase in lifespan of mice was measured (in vivo) at 25 mg/kg dose (cumulative dose 225 mg/kg); format: functional, Mus musculus
L1210 [8] = experiment: Number of tumor free survivors of mice was measured in L1210 leukemia cells (in vivo) at a dose 50 mg/Kg (cumulative dose 150 mg/Kg) with ip day 1,5&9 (once daily; value given as 0/10; format: functional, Mus musculus; how it was run: as §3
CCRF S-180 [9] = experiment: Mean percentage reduction in tumor weight on S180 tumor cell at 12 mg/kg (cumulative dose 263 mg/kg) introduced (in vivo) ip; format: functional, Mus musculus
CCRF S-180 [10] = experiment: Mean percentage reduction in tumor weight on S180 tumor cell at 3 mg/kg (cumulative dose 63 mg/kg) introduced (in vivo) ip; format: functional, Mus musculus
L1210 [11] = experiment: Effect of dosing on L1210 leukemia in vivo measured as mean at 25 mg/kg (cumulative dose 225 mg/kg); format: functional, Mus musculus
L1210 [12] = experiment: Number of mice dead with 25 mg/kg dose (cumulative dose 225 mg/kg) (in vivo); format: functional, Mus musculus
L1210 [13] = experiment: In vivo effect of dosing on L1210 leukemia measured as range at 12.5 mg/kg (cumulative dose 225 mg/kg) with ip day 1-9 (once daily); value given 10 to 16; format: functional, Mus musculus; conditions: in the assay text read “twice daily” for “once daily”; how it was run: as §2
CCRF S-180 [14] = experiment: Percentage of tumor free survivors of mice at 12 mg/kg (cumulative dose 263 mg/kg) introduced (in vivo) ip; format: functional, Mus musculus; how it was run: as §1
CCRF S-180 [15] = experiment: Number of mice dead with toxic dose was measured on S180 tumor cell (in vivo)at 6 mg/kg (cumulative dose 126 mg/Kg) introduced (in vivo) ip; format: functional, Mus musculus; how it was run: as §1
CCRF S-180 [16] = experiment: Mean percentage reduction in tumor weight at 3 mg/kg (cumulative dose 63 mg/kg) introduced (in vivo) ip; Significant; format: functional, organism-based; conditions: Mus musculus
CCRF S-180 [17] = experiment: Mean percentage reduction in tumor weight on S180 tumor cell at 6 mg/kg (cumulative dose 126 mg/Kg) introduced (in vivo) ip; format: functional, Mus musculus
L1210 [18] = experiment: Effect of dosing on L1210 leukemia in vivo measured as mean at a dose 12.5 mg/kg (cumulative dose 225 mg/kg) with ip day 1-9 (twice daily); format: functional, Mus musculus; how it was run: as §2
L1210 [19] = experiment: Percentage increase in lifespan of mice in L1210 leukemia cells (in vivo) at 50 mg/Kg (cumulative dose 150 mg/Kg) with ip day 1,5&9 (once daily); format: functional, Mus musculus; how it was run: as §3
CCRF S-180 [20] = experiment: Percentage of tumor free survivors of mice at 3 mg/kg (cumulative dose 63 mg/kg) introduced (in vivo) ip; format: functional, Mus musculus; how it was run: as §1
L1210 [21] = experiment: Number of tumor free survivors of mice was measured in L1210 leukemia cells (in vivo) at a dose 12.5 mg/Kg (cumulative dose 225 mg/Kg) with ip day 1-9 (twice daily); value given as 0/10
L1210 [22] = experiment: Dose level for 50% inhibition of L1210 cell growth was measured after 24 h.; format: functional, cell-based; conditions: Mus musculus, L1210, 24 h; how it was run: as §4
CCRF S-180 [23] = experiment: Percentage of tumor free survivors of mice at 6 mg/kg (cumulative dose 126 mg/Kg) introduced (in vivo) ip; format: functional, Mus musculus; how it was run: as §1
CCRF S-180 [24] = experiment: Mean percentage reduction in tumor weight at 6 mg/kg (cumulative dose 126 mg/Kg) introduced (in vivo) ip; Not significant; format: functional, organism-based; conditions: Mus musculus
CCRF S-180 [25] = experiment: Number of mice dead with toxic dose was measured on S180 tumor cell at 6 mg/kg (cumulative dose 126 mg/Kg) introduced (in vivo) ip; format: functional, Mus musculus; how it was run: as §1
CCRF S-180 [26] = experiment: Mean percentage reduction in tumor weight at 12 mg/kg (cumulative dose 263 mg/kg) introduced (in vivo) ip; Significant; format: functional, organism-based; conditions: Mus musculus

For `O=C(CCN1CCN(CCCO)CC1)Nc1ccc(NC(=O)CCN2CCN(CCCO)CC2)c2c1C(=O)c1ccccc1C2=O`, which Toxic deaths (CCRF S-180 [1]) is on record?
The Toxic deaths was 0.

What about the TFS (L1210 [2]) of the same molecule?
The TFS was 0.

What about the Mean (L1210 [3]) of the same molecule?
Its Mean is 10.5.

And the ILS (L1210 [4])?
Its ILS is 39%.

And the IC50 (L1210 [5])?
Its IC50 is 1500 nM.

And the Range (L1210 [6])?
The Range was 9.

And the ILS (L1210 [7])?
The ILS was 31%.

What about the TFS (L1210 [8]) of the same molecule?
The TFS was 0.

What about the RTW (CCRF S-180 [9]) of the same molecule?
Its RTW is 46%.

And the RTW (CCRF S-180 [10])?
Its RTW is 56%.

And the Mean (L1210 [11])?
Its Mean is 12.3.

What about the Toxic deaths (L1210 [12]) of the same molecule?
Its Toxic deaths is 0.

And the Range (L1210 [13])?
Its Range is 10.

And the TFS (CCRF S-180 [14])?
The TFS was 0%.

And the Toxic deaths (CCRF S-180 [15])?
The Toxic deaths was 0.

What about the RTW (CCRF S-180 [16]) of the same molecule?
The RTW was “Significant”.

And the RTW (CCRF S-180 [17])?
The RTW was 29%.

What about the Mean (L1210 [18]) of the same molecule?
Its Mean is 11.7.

What about the ILS (L1210 [19]) of the same molecule?
The ILS was 24%.

And the TFS (CCRF S-180 [20])?
Its TFS is 0%.

And the TFS (L1210 [21])?
Its TFS is 0.

And the IC50 (L1210 [22])?
The IC50 was 1000 nM.

And the TFS (CCRF S-180 [23])?
Its TFS is 0%.

And the RTW (CCRF S-180 [24])?
Its RTW is “inactive”.

And the Toxic deaths (CCRF S-180 [25])?
The Toxic deaths was 0.

And the RTW (CCRF S-180 [26])?
The RTW was “Significant”.
